Here are results for one compound from ChEMBL document CHEMBL4007399, “Discovery and Synthesis of a Phosphoramidate Prodrug of a Pyrrolo[2,1-f][triazin-4-amino] Adenine C-Nucleoside (GS-5734) for the Treatment of Ebola and Emerging Viruses” (J Med Chem, 2017).

Some results are limits rather than exact numbers.

Series [1] has as its system Brain. The series can be described thus: Drug uptake in cynomolgus monkey brain at 10 mg/kg, iv at 4 hrs post dose. To be noted: in vivo. Type of series: ADME, organism-based, Macaca fascicularis.
The test system of another series is HEp-2. The series can be described thus: Cytotoxicity against human Hep2 cells assessed as reduction in cell viability after 4 to 5 days by Cell-Titer Glo assay. Type of series: cell-based. Conditions: hep-2; call rule not given here.
Series [2] concerns Ebolavirus. Put plainly: Antiviral activity against GFP-fused Ebolavirus infected in TERT-immortalized HMVEC assessed as reduction in viral replication preincubated with cells followed by viral infection measured after 3 to 4 days by fluorescence assay. The class given is functional.
Series [3] is described as follows: Drug metabolism in cynomolgus monkey testes at 10 mg/kg, iv after 168 hrs post dose. The class given is ADME, organism-based, Macaca fascicularis, Testis. Conditions: in vivo.
The next series has as its system MT4. Put plainly: Cytotoxicity against human MT4 cells assessed as reduction in cell viability after 4 to 5 days by Cell-Titer Glo assay. Type of series: cell-based. Conditions: mt4.
The test system of series [4] is Ebolavirus. Put plainly: Antiviral activity against Ebolavirus infected in rhesus monkey assessed as viral RNA copies at 10 mg/kg, iv administered daily administered daily starting from day 3 post infection measured on day 5 and 7 (reference value: 10^9 copies/ml). Type of series: functional.
The nature of series [5]: Drug uptake in cynomolgus monkey epididymis at 10 mg/kg, iv at 4 hrs post dose. The class given is ADME, organism-based, Macaca fascicularis. Conditions: in vivo.
For series [6], the system named is Ebolavirus. Put plainly: Antiviral activity against Ebolavirus Kikwit infected in human HeLa cells assessed as reduction in viral glycoprotein levels preincubated with cells for 2 hrs followed by viral infection measured after 48 hrs by immunostaining based assay. Type of series: functional, cell-based. Conditions: hela.
Series [7] relates to Plasma. The series can be described thus: Drug uptake in cynomolgus monkey plasma at 10 mg/kg, iv at 4 hrs post dose. The class given is ADME, organism-based, Macaca fascicularis. To be noted: in vivo.
In series [8] the test system is Plasma. Put plainly: Prodrug conversion in rhesus monkey plasma assessed as (2R,3R,4S,5R)-2-(4-aminopyrrolo[1,2-f][1,2,4]triazin-7-yl)-3,4-dihydroxy-5-(hydroxymethyl)tetrahydrofuran-2-carbonitrile formation at 10 mg/kg, iv administered as single bolus dose. Type of series: ADME, organism-based, Macaca mulatta. Conditions: in vivo. An outline of the steps:
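Rhesus monkeys received a single 10 mg/kg iv slow bolus. Plasma was sampled over time, and the prodrug and the parent nucleoside formed from it were both quantified to give a concentration–time profile. Values are mean ± SD, n = 3 per time point.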

Series [9] concerns Homo sapiens. Put plainly: Toxicity in iv dosed phase-1 acute meningoencephalytis patient administered as single dose. To be noted: in vivo. The class given is organism-based.
In series [10] the test system is Ebolavirus. Put plainly: Antiviral activity against Ebolavirus infected in rhesus monkey assessed as survival rate at 3 mg/kg, iv qd administered continuously starting from day 3 post infection for 12 days measured on day 28 (reference value: 33%). Type of series: functional. Conditions: Orthoebolavirus, in Macaca mulatta.
Series [11] in a line: Drug uptake in cynomolgus monkey testes at 10 mg/kg, iv at 4 hrs post dose. Type of series: ADME, organism-based, Macaca fascicularis, Testis. Conditions: in vivo.
Series [12] relates to Brain. Put plainly: Drug uptake in cynomolgus monkey brain at 10 mg/kg, iv at 168 hrs post dose. Type of series: ADME, organism-based, Macaca fascicularis. Conditions: in vivo.
Series [13] concerns Ebolavirus. The series can be described thus: Antiviral activity against Ebolavirus infected in rhesus monkey assessed as survival rate at 10 mg/kg, iv administered daily starting from day 3 post infection for 12 days relative to control. Conditions: Orthoebolavirus, in Macaca mulatta. The class given is functional.
Series [14] relates to Homo sapiens. Put plainly: Toxicity in phase-1 acute meningoencephalytis patient at 150 mg, iv qd administered daily for 2 days followed by 225 mg for 14 days. Type of series: organism-based. To be noted: in vivo.
Series [15] relates to Ebolavirus. Put plainly: Antiviral activity against Ebolavirus Kikwit infected in human macrophages preincubated with cells for 2 hrs followed by viral infection measured after 48 hrs. The class given is functional.
The test system of another series is Human orthopneumovirus. The series can be described thus: Antiviral activity against Respiratory syncytial virus A2 infected in human Hep2 cells assessed as reduction of virus-induced cytopathic effect after 4 days by Cell-Titer Glo assay. Type of series: functional, cell-based.
Series [16] has as its system PBMC. Put plainly: Time at which plasma concentration greater than in vitro EBOV antiviral IC50 in rhesus monkey PBMC assessed as ((2R,3S,4R,5R)-5-(4-aminopyrrolo[1,2-f][1,2,4]triazin-7-yl)-5-cyano-3,4-dihydroxytetrahydrofuran-2-yl)methyl tetrahydrogen triphosphate levels at 10 mg/kg, iv administered as single bolus. The class given is ADME, organism-based, Macaca mulatta. Conditions: in vivo. An outline of the steps:
(§1)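 Rhesus monkeys received a single 10 mg/kg iv slow bolus. The active triphosphate metabolite was measured inside PBMCs over time to build a concentration–time profile. Values are mean ± SD, n = 3 per time point.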

A short description of series [17]: Lipophilicity, log D of the compound after 30 mins by HPLC/UV method. Type of series: physicochemical. To be noted: 0.5 h.
For another series, the system named is Hepatitis C virus. The series can be described thus: Antiviral activity against Hepatitis C virus genotype 1b infected in human HuH7 cells preincubated with cells for 3 days followed by viral infection by luciferase assay. Type of series: functional, cell-based, Hepacivirus hominis.
Series [18] relates to Plasma. Put plainly: Half life in human plasma at 2 uM by LC/MS/MS analysis. To be noted: 2 µM. The class given is ADME, cell-free.
The subject of series [19] is PBMC. The series can be described thus: Drug metabolism in rhesus monkey PBMC assessed as ((2R,3S,4R,5R)-5-(4-aminopyrrolo[1,2-f][1,2,4]triazin-7-yl)-5-cyano-3,4-dihydroxytetrahydrofuran-2-yl)methyl tetrahydrogen triphosphate levels at 10 mg/kg, iv administered as single bolus dose up to 2 hrs. Type of series: ADME, organism-based, Macaca mulatta. Conditions: in vivo. The essentials: as §1

In the case of `CCC(CC)COC(=O)[C@H](C)N[P@](=O)(OC[C@H]1O[C@@](C#N)(c2ccc3c(N)ncnn23)[C@H](O)[C@@H]1O)Oc1ccccc1`, the Drug uptake entry is listed as “Not Active” in the series on Brain [1]; “Metabolite_Detected” in [3]; “Active” in series [5]; “Active” in the series on Plasma [7]; “Active” in series [11]; “Active” in the series with Brain [12]. In addition, the CC50 turned out to be 6100 nM in the series with HEp-2 and 1700 nM in the series with MT4. The concentration for a half-maximal effect (EC50) in the series with Ebolavirus [2] turned out to be 53 nM; in the series with Ebolavirus [6] it was 100 nM; in the series with Ebolavirus [15] it was 86 nM; in the series on Human orthopneumovirus, 15 nM; in the series on Hepatitis C virus, 57 nM. For the same compound, the Activity was less than 80000 mL⁻¹ with Ebolavirus [4], “Non-Toxic” with Homo sapiens [9] and “Non-Toxic” with Homo sapiens [14]. Besides, the Drug metabolism entry with Plasma [8] and with PBMC [19] was “Metabolite_Detected” each time. Further, the survival at 3 mg/kg in the series with Ebolavirus [10] worked out at 66%. The survival at 10 mg/kg with Ebolavirus [13] came to 100%. For the same compound, the Time with PBMC [16] stood at 24 h. This compound also showed a logD in series [17] of 2.1. The compound further showed a t1/2 with Plasma [18] of 1.15 h.

What is called CC50 is the concentration at which the toxic effect on the cells reaches its halfway point. As a reminder, the EC50 is the midpoint of the concentration-response curve. Broadly, the logD is the decadic logarithm of the distribution of all forms, ionised or not, between an organic phase and buffer at a given pH.
